An excerpt weighted towards active compounds, which were near 2.6% of everything screened.
rCAG binder: binders of r(CAG) RNA repeats, primary screen, biochemical, fluorescence; r(CAG) RNA repeat, TO-PRO-1 dye displacement fluorescence; inhibition, % at 3 µM; AID 651821, 2012; 370,000 tested, 1.3% active;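 active = inhibition above the plate cutoff, the mean of all test compounds on that plate plus 3 SD, cut at about 35% in these data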;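 also: 0% = DMSO alone and 100% = 100 µM mitoxantrone as full dye displacement; higher means more dye released from RNA so lower well fluorescence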
NR2E3 ag-1: inhibitors of NR2E3-RetCOR corepressor binding, primary screen, NR2E3 agonist project, biochemical, TR-FRET, GST-NR2E3, biotin-RetCOR; Photoreceptor-specific nuclear receptor (Homo sapiens), Q9Y5X4; 1536-well; inhibition of corepressor binding, % at 4.78 µM; 320,000 tested, 0.12% active; AID 2300, 2010;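 active = percent inhibition above the cutoff of mean plus 3 SD of all tested compounds, set per screening campaign, cut at about 20% in these data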;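 also: 0% = DMSO wells and 100% = biotin wells as full block of FRET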
Target sequence (Q9Y5X4 whole entry, looked up): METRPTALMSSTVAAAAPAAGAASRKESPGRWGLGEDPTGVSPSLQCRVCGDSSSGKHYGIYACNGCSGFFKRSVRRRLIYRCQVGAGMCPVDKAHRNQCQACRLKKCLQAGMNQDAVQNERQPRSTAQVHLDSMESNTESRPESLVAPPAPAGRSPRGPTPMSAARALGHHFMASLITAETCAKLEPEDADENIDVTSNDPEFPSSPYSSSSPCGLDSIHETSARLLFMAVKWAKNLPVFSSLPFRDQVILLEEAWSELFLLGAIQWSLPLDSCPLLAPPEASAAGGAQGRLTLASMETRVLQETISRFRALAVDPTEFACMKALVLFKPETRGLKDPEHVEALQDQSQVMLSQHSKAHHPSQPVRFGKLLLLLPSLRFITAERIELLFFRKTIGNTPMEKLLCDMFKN
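Material – GST-tagged NR2E3 plus biotinylated RetCOR corepressor · Quantity – NR2E3 fusion 1.35 nM · Times – 5 h incubation at 4 °C · Medium – pH 7.5 Tris-based buffer · Technique – TR-FRET, Eu(K)-anti-GST donor, streptavidin-D2 acceptor, ex 340, em 617/671 nm · Benchmarks – high control biotin, low control 0.6% DMSO · Format – 1536-well plates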
PG9 binder: binders of HIV-1 gp120 antibody PG9, primary screen, biochemical, TR-FRET. inhibition, % at 6.7 µM. 360,000 tested, 0.43% active. TR-FRET gp120-PG9 antibody binding; in the data active = inhibition above about 8.5%
NR2E3 ag-2: NR2E3 agonists in two-hybrid cells, primary screen, cell-based, luminescence, CHO-S, Gal4-NCOR/VP16-NR2E3. Photoreceptor-specific nuclear receptor (Homo sapiens), Q9Y5X4. luciferase. inhibition of corepressor binding, % at 3.98 µM. 360,000 tested, 0.35% active. AID 602229, 2012;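 active = inhibition above the mean of all tested compounds plus 3 SD, cut at about 70% in these data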;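 also: 0% = DMSO with NR2E3 transfected cells and 100% = cells lacking NR2E3 construct; higher means lower luciferase signal from less NR2E3 corepressor binding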
NR1D1 modulator: modulators of Rev-erb alpha DNA binding, primary screen, biochemical, FITC-DNA, fluorescence polarization, uHTS. activity, % at 10 µM. Nuclear receptor subfamily 1 group D member 1 (Homo sapiens), P20393. Rev-erbα–FITC-DNA binding, 90 min. 370,000 tested, 0.79% active. AID 1259318, 2017;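 active = activity above about 14%, limit read from the data; passing the limit was not always enough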;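 also: 0% = DMSO wells with 35 nM protein and 100% = DMSO wells with 750 nM protein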
NR1D1 mod conf: modulators of Rev-erb alpha DNA binding, confirmation, biochemical, FITC-DNA, fluorescence polarization, single point; shares compounds with NR1D1 modulator; 3,000 tested, 61% active; 90 min; activation, % at 25 µM;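 active = activation at or above a set limit, or at least 3 SD above the negative control mean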;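 also: 0% = 35 nM protein with DMSO and 100% = 750 nM protein high control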
RORg DNA counter: modulation of RORgamma DNA binding, dose response, counter-screen for Rev-erb alpha modulator project, biochemical, fluorescence polarization, FITC-DNA; shares compounds with NR1D1 modulator; purified RORgamma protein-FITC-DNA binding; IC50, µM; 910 tested, 8% active;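 active = Compounds whose fitted half-maximal concentration for disrupting protein-DNA binding is below 10 micromolar; the record names Rev-erb in its text, so the target is in doubt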
Active calls of the source: *; i = inactive; nt = no result shown.

SMILES | rCAG binder | NR2E3 ag-1 | PG9 binder | NR2E3 ag-2 | NR1D1 modulator | NR1D1 mod conf | others
COc1ccc(-c2cc(-c3ccco3)[nH]c(=O)c2C#N)cc1 | 15 | 3 | -3 | -7 | -7 | nt
COc1ccc(N(Cc2cc3cccc(C)c3[nH]c2=O)S(=O)(=O)c2ccc(OC)cc2)cc1 | 2 | -1 | -1 | -13 | 8 | nt
COC(=O)c1ccc(COc2ccccc2/C=C(\C#N)C(=O)Nc2ccc(C)cc2)cc1 | -2 | 2 | -1 | -40 | 2 | nt
CCOC(=O)c1sc2nc(NC(=O)COc3ccccc3)sc2c1C | 5 | 5 | 0 | -4 | 23* | 14*
Cc1ccc2cc(C#N)c(SCC(=O)N3CCCc4ccccc43)nc2c1 | 1 | 1 | -2 | -5 | 60* | 44* | RORg DNA counter=>40
CCOC(=O)C1=C(c2ccccc2)O/C(=C(\C(=O)OC)C(F)(F)F)S1 | -1 | -1 | -3 | -26 | 25* | 18*
C[C@H]1CN([C@@H](C)CO)C(=O)CCCn2nncc2CO[C@H]1CN(C)C(=O)C1CC1 | 2 | nt | 3 | 9 | 4 | nt
CCSC1=N/C(=C\C=C2/Oc3ccccc3N2CC)C(=O)S1 | -9 | -3 | -3 | -40 | 50* | 46* | RORg DNA counter=>40
C[C@@H]1CN(S(=O)(=O)C(C)(C)C)[C@@H](CCO)/C1=C\CCO | -1 | nt | -2 | nt | -5 | nt
CC(C)=CCOc1ccc(/C=C/C(=O)c2ccc(OCC=C(C)C)cc2OCC(=O)O)cc1 | nt | nt | nt | nt | -10 | nt
CC(=O)NS(=O)(=O)c1ccc(NC(=O)c2ccccc2C(=O)O)cc1 | nt | nt | nt | nt | 3 | nt
CNC(=O)COC(=O)c1cc2c(C)nn(-c3ccc(F)cc3)c2s1 | -1 | 0 | 1 | 14 | 17* | 14
O=C(CCCN1C(=O)/C(=C/c2ccccc2Cl)SC1=S)NNC(=O)c1ccccc1Cl | 6 | -1 | 0 | -7 | -8 | nt
COc1cc(/C=N/NC(=O)CC2(C)OCCO2)cc(Br)c1O | -3 | -1 | -9 | -41 | 71* | -4
CCc1cc2cc(C)ccc2nc1SCC(=O)NC1CCCC1 | -6 | 6 | 1 | 10 | 32* | 35* | RORg DNA counter=>40
CCN(CC)CCCNc1ccc2ncn3c4ccc(O)cc4c(=O)c1c23 | -33 | nt | -19 | 34 | 92* | 50*
Cc1nc(N2CCN(S(=O)(=O)c3ccccc3)CC2)c2cc(-c3ccccc3)sc2n1 | 8 | 0 | 0 | -29 | 44* | 28*
O=C(Nc1nnc([C@@H]2C[C@H](O)[C@@H](CO)O2)s1)Nc1cccc2c1CCCC2 | 5 | nt | 2 | -5 | -5 | nt
CC1CCc2sc(C(=O)Nc3nnc(SCc4ccc(F)cc4)s3)cc2C1 (stereo not given) | 6 | 2 | 8 | -42 | 30* | 17
Clc1ccc(N2CCN(c3ncnc4c3oc3ccccc34)CC2)cc1 | 2 | 4 | 0 | -2 | 37* | 12
CC(C)[C@H](NC(=O)c1ccccc1Cl)C(=O)Nc1nc(-c2ccccn2)cs1 | 0 | 3 | 2 | 17 | -5 | nt
Cc1cc(C)c2c(C)c(C(=O)NCc3ccc(S(N)(=O)=O)cc3)oc2c1 | 11 | -66 | 8 | 43 | 28* | 20*
C=CCNc1nc(NCc2ccc(NC(C)=O)cc2)c2sc(-c3ccccc3)cc2n1 | 5 | nt | -1 | -84 | 65* | 76* | RORg DNA counter=>40
CCn1ncc(Br)c1C(=O)Nc1sc2c(c1C(=O)OC)CCC2 | 3 | 4 | 0 | -28 | 4 | nt
CCCCn1c(N)c(N(CC(C)C)C(=O)C2CC(=O)N(CCc3ccccc3)C2)c(=O)[nH]c1=O (stereo not given) | -1 | 2 | -3 | -2 | 12* | 1
SMILES | rCAG binder | NR2E3 ag-1 | PG9 binder | NR2E3 ag-2 | NR1D1 modulator | NR1D1 mod conf | others
CC(=O)c1cccc(NC(=O)Cn2nc(-c3ccc(Cl)cc3)ccc2=O)c1 | -3 | 2 | 0 | -16 | 23* | 12
N#Cc1c(N)nc(SCC(=O)C23CC4CC(CC(C4)C2)C3)c(C#N)c1-c1ccc(Cl)cc1 | 5 | 0 | -1 | -28 | 81* | 44* | RORg DNA counter=>40
Cc1cc(=O)oc2cc(OCC3CC(c4ccc(Br)cc4)=NO3)ccc12 (stereo not given) | 1 | 1 | 1 | -12 | 55* | 46* | RORg DNA counter=2.1*
COc1ccc2nc(SCC(=O)Nc3cc(C)on3)c(C#N)cc2c1 | -2 | 0 | -5 | -21 | 61* | 27*
CC(C)C[C@@H]1COc2cccc(N(C)CCO)c2S(=O)(=O)N1 | 1 | nt | 0 | -10 | 0 | nt
COc1ccc(OC)c2c1sc(=NC(=O)C1CC1)n2C | -1 | -2 | 1 | -8 | 4 | nt
COc1cccc(CNC(=O)[C@H]2CCCN2C(=O)[C@H]2CCCN2C(=O)c2ccc(F)c(F)c2)c1 | 0 | nt | 1 | nt | 7 | nt
Cc1c(C(=O)NCc2ccc([N+](=O)[O-])cc2)sc(=O)n1Cc1ccc2c(c1)OCO2 | 3 | nt | 0 | 17 | -5 | nt
CC(=O)N(/N=C1\Sc2ccccc2C1=O)c1ccccc1C | -6 | 15 | -1 | -47 | 3 | nt
CC(=C1SC(=S)NC1=O)c1ccc(Cl)c(O)c1 | 4 | nt | -2 | nt | 3 | nt
Cc1ccc(Cn2c(C(C)Nc3nc(-c4ccc(Cl)c([N+](=O)[O-])c4)cs3)nc3cc(C(F)(F)F)ccc32)cc1 (stereo not given) | 22 | 3 | 1 | -27 | 2 | nt
O=C(Nc1ccccc1)/C(=C\c1cccs1)NC(=O)c1ccccc1 | 0 | 5 | -3 | -2 | 1 | nt
C=CCSc1nc(N)c(C#N)c(-c2ccccc2)c1C#N | 3 | 5 | 4 | -26 | 50* | 32* | RORg DNA counter=>40
CCCCC(=O)N=c1sc2c(OC)ccc(OC)c2n1C | 1 | 3 | -1 | -11 | 23* | 8
COC(=O)[C@]12C[C@H](CC(=O)N3CCCC3)C(=O)N(CCC3=CCCCC3)C1=C[C@H](COCc1ccccc1)O[C@@H]2C | 1 | nt | 0 | nt | -4 | nt
C=CCN1C[C@H](COC(=O)c2ccc(C)c(C)c2)Oc2cccc(F)c2S1(=O)=O | 4 | nt | 1 | nt | 2 | nt
Cc1nn(C)c(C)c1NC(=O)CSc1nc(-c2ccccc2F)nc2c1cnn2-c1ccccc1 | 2 | nt | -1 | -22 | 42* | 63* | RORg DNA counter=>40
CCOc1ccc(NC(=O)Cn2cc(C(C)=O)c3ccccc32)cc1 | 8 | 0 | -2 | -9 | 29* | 13

Screening results from PubChem BioAssay.
